Screening data as filed in PubChem BioAssay.
GAA850 FXN act: frataxin GAA850 promoter activation. HEK293 lucGAA850 FXN promoter luciferase reporter, 24 h; percent of 10 µM SAHA response. activation, % at 6 µM. 0.56% of 360,000 active;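 active = activation above the average of all compounds screened plus 3 SD, cutoff fixed separately per campaign, cut at about 7.5% in these data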
Fh CTSL1 inh: counter-screen for PFM18AAP inhibitors: inhibitors of F. hepatica cathepsin L1; recombinant F. hepatica cathepsin L1, Z-Leu-Arg-MCA fluorescence; inhibition, % at 5.96 µM; 0.49% of 300,000 active; AID 1906;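 active = inhibition above the mean of all tested compounds plus 3 SD, set per screening campaign, cut at about 17% in these data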
SENP1 inh: blocks the human SENP1 SUMO protease catalytic domain; 0.21% of 360,000 active; recombinant SENP1 catalytic domain, CyPet-SUMO1-YPet FRET cleavage; inhibition, % at 10 µM; Q9P0U3;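 active = inhibition at least 30% at 10 µM, raw YFP signal under a set limit, fluorescence ratio 0.5 to 1.5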
Target sequence (Q9P0U3 419-644 limits assumed): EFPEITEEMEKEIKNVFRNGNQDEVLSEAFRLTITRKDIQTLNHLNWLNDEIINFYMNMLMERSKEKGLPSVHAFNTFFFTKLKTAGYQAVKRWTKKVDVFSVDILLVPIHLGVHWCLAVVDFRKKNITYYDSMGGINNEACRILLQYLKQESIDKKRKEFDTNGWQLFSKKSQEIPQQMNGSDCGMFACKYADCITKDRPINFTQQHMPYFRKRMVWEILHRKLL
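material = recombinant human SENP1 catalytic domain, His6-tagged | quantity = 20 pM enzyme | reagent = 25 nM SUMO1 FRET substrate | compound dosing = 10 µM single point, 0.5% DMSO | timing = 50 min enzyme reaction, room temperature, light-protected | detection = FRET, CFP and YFP emission | control set = no-enzyme low, enzyme-DMSO high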
HDAC3 inh: human HDAC3 inhibition | O15379 | recombinant HDAC3, fluorogenic peptide/trypsin coupled, fluorescence | inhibition, % at 8.3 µM | 0.15% of 320,000 active | AID 2718; in the data active = inhibition above about 26%, passing the limit was not always enough
Target sequence (O15379 whole entry, looked up): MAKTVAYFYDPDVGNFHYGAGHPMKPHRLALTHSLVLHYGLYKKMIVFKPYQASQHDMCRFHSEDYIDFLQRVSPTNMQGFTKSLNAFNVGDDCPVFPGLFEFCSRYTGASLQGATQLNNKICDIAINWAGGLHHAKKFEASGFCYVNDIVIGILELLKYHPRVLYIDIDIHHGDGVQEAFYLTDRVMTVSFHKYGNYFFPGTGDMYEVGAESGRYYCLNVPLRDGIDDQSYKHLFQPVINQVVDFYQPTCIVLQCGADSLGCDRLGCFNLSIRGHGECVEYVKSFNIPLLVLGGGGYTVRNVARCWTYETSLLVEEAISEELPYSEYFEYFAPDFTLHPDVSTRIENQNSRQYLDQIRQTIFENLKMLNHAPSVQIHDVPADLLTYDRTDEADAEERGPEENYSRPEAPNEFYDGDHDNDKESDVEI
M18AAP inhibitor: blocks P. falciparum M18 aspartyl aminopeptidase | recombinant PfM18AAP, H-Glu-NHMec fluorogenic cleavage | inhibition, % at 7.35 µM | 1.2% of 290,000 active | AID 1822;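 active = inhibition above the campaign mean inhibition over all tested compounds plus 3 SD, cut at about 28% in these data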
AHR act: activates the human aryl hydrocarbon receptor | P35869 | AHR-responsive luciferase reporter cells, luminescence | activation, % at 5 µM | 2.5% of 320,000 active; in the data active = activation above about 47%
Hits are given with their value. An excerpt weighted towards active compounds, which were near 4.2% of everything screened.

For CCCCN1C(=O)/C(=C/C=C2\SCCN2C)SC1=S the results were GAA850 FXN act 9.8, SENP1 inh inactive and M18AAP inhibitor inactive.
Screening Cc1cccc(NC(=O)CSc2cn[nH]n2)c1 returned GAA850 FXN act inactive, Fh CTSL1 inh inactive, SENP1 inh inactive, HDAC3 inh inactive, M18AAP inhibitor inactive and AHR act inactive.
Screening Cc1cccc(-n2c(=O)[nH]c3c(C(N)=O)nc(C(C)C)nc32)c1 returned GAA850 FXN act inactive, Fh CTSL1 inh 17, SENP1 inh inactive, HDAC3 inh inactive, M18AAP inhibitor inactive and AHR act 53.
Screening O=C(Nc1ccc2c(c1)OCO2)C1Cc2c(-c3ccc(Cl)cc3)ccnc2O1 (centres undefined) returned GAA850 FXN act inactive and SENP1 inh inactive.
`Nc1c2c3c(sc2nc(=O)n1N)CCCC3` gave GAA850 FXN act inactive, Fh CTSL1 inh inactive, SENP1 inh inactive, HDAC3 inh inactive, M18AAP inhibitor inactive and AHR act inactive.
Screening CCCc1ccc(C(=O)NNc2cccc(C)c2)cc1 returned GAA850 FXN act inactive, Fh CTSL1 inh inactive, SENP1 inh inactive, HDAC3 inh inactive, M18AAP inhibitor inactive and AHR act inactive.
For Oc1ccccc1/C=N/n1c(COc2ccccc2)n[nH]c1=S the results were GAA850 FXN act inactive, Fh CTSL1 inh inactive, SENP1 inh inactive, HDAC3 inh inactive, M18AAP inhibitor 28 and AHR act inactive.
For Cc1sc(N/N=C/C=C/c2ccccc2)nc1-c1ccccc1 the results were GAA850 FXN act inactive, Fh CTSL1 inh inactive, SENP1 inh inactive, HDAC3 inh inactive, M18AAP inhibitor inactive and AHR act 73.3.
Screening COc1cccc(NC(=O)CCc2nnc3ccc(N4CCN(c5cccc(OC)c5)CC4)nn23)c1 returned GAA850 FXN act inactive, Fh CTSL1 inh inactive, SENP1 inh inactive, HDAC3 inh inactive, M18AAP inhibitor inactive and AHR act inactive.
For Cc1cccc(-n2c(SCC(=O)NCc3ccc4c(c3)OCO4)nc3ccccc3c2=O)c1 the results were GAA850 FXN act inactive, Fh CTSL1 inh inactive, SENP1 inh inactive, HDAC3 inh inactive, M18AAP inhibitor inactive and AHR act inactive.
CCN(C(=O)COc1ccccc1[N+](=O)[O-])C1CCS(=O)(=O)C1 (centres undefined) was read as GAA850 FXN act inactive, Fh CTSL1 inh inactive, SENP1 inh inactive, HDAC3 inh inactive, M18AAP inhibitor inactive and AHR act inactive.
Screening CN1/C(=C\C=N\NC(=O)c2ccccc2Br)C(C)(C)c2ccccc21 returned GAA850 FXN act inactive, Fh CTSL1 inh inactive, SENP1 inh inactive, M18AAP inhibitor 31.1 and AHR act inactive.
`COCCN(C(=O)CCl)C(C(=O)NC1CCCCC1)c1ccccc1C` (centres undefined) gave GAA850 FXN act inactive, Fh CTSL1 inh 27.3, SENP1 inh inactive, HDAC3 inh inactive, M18AAP inhibitor inactive and AHR act inactive.
CC(C)N(C(=O)[C@H]1CC(CC(=O)NC(C)(C)C)C(=O)N2CCc3c([nH]c4ccccc34)[C@]12C)C(C)C (some centres undefined) was read as GAA850 FXN act inactive, SENP1 inh inactive, HDAC3 inh inactive and AHR act inactive.
For Cc1sc(NC(=O)Cc2ccc3c(c2)OCO3)nc1-c1ccc2c(c1)CCN2C(=O)c1cccc(F)c1 the results were GAA850 FXN act inactive, Fh CTSL1 inh inactive, SENP1 inh inactive, M18AAP inhibitor inactive and AHR act 73.
CC1CCc2c(C(=O)NCc3ccco3)csc2C1 (centres undefined) was read as GAA850 FXN act inactive, Fh CTSL1 inh inactive, SENP1 inh inactive, HDAC3 inh inactive, M18AAP inhibitor inactive and AHR act inactive.
Screening Oc1ccccc1N=N/C(=N/Nc1ccccc1O)c1ccccc1 returned GAA850 FXN act inactive, Fh CTSL1 inh inactive, SENP1 inh inactive, HDAC3 inh inactive and AHR act inactive.
Cc1nc(Nc2ccccc2F)c2oc3ccccc3c2n1 was read as GAA850 FXN act inactive, Fh CTSL1 inh inactive, SENP1 inh inactive, HDAC3 inh inactive, M18AAP inhibitor inactive and AHR act 56.
Cc1[nH]n(-c2ccccc2)c(=O)c1C=Nc1ccc(S(=O)(=O)N=C(N)N)cc1 was read as GAA850 FXN act inactive, Fh CTSL1 inh inactive, SENP1 inh inactive, M18AAP inhibitor inactive and AHR act inactive.
O=C(Nc1cccc2ccccc12)/C(Cl)=C/c1ccccc1 was read as GAA850 FXN act inactive, Fh CTSL1 inh inactive, SENP1 inh inactive, HDAC3 inh inactive, M18AAP inhibitor inactive and AHR act 68.
For Cc1[nH]n(-c2ccccc2)c(=S)c1C=Nc1ccc([N+](=O)[O-])cc1 the results were GAA850 FXN act inactive, Fh CTSL1 inh inactive, SENP1 inh inactive, HDAC3 inh inactive, M18AAP inhibitor 51 and AHR act inactive.
Screening O=C(/C=C/c1ccc(Br)cc1)Nc1ccc(S(=O)(=O)Nc2ncccn2)cc1 returned GAA850 FXN act inactive, Fh CTSL1 inh inactive, SENP1 inh inactive, HDAC3 inh inactive, M18AAP inhibitor inactive and AHR act inactive.
`C(=N\Nc1nc(-c2cccnc2)nc2ccccc12)/c1ccccc1` gave GAA850 FXN act inactive, Fh CTSL1 inh inactive, SENP1 inh inactive, HDAC3 inh inactive, M18AAP inhibitor inactive and AHR act 58.
For Cc1ccc(O)c(N)c1 the results were GAA850 FXN act inactive, SENP1 inh inactive, HDAC3 inh inactive and AHR act inactive.
Screening CC(NC(=O)/C(C#N)=C/c1ccc(N2CCOCC2)cc1)c1ccccc1 (centres undefined) returned GAA850 FXN act inactive, Fh CTSL1 inh inactive, SENP1 inh inactive, HDAC3 inh inactive, M18AAP inhibitor inactive and AHR act 47.
Screening CC1(C2CCCC2)NC(=O)NC1=O (centres undefined) returned GAA850 FXN act inactive and SENP1 inh inactive.
For CS(=O)(=O)N1CCCCC1c1cc(C(=O)Nc2cccc3c2CCCC3)no1 (centres undefined) the results were GAA850 FXN act inactive and SENP1 inh inactive.
Cc1nn(-c2ccccc2)c(Cl)c1/C=N/NC(=O)OC(C)(C)C was read as GAA850 FXN act inactive, Fh CTSL1 inh inactive, SENP1 inh inactive, HDAC3 inh inactive, M18AAP inhibitor inactive and AHR act inactive.
CCNc1nc2c(c(=O)n(C)c(=O)n2C)n1CCCc1ccccc1 was read as GAA850 FXN act inactive, Fh CTSL1 inh inactive, SENP1 inh inactive, HDAC3 inh inactive, M18AAP inhibitor inactive and AHR act inactive.
Screening O=C(c1ccc(F)cc1)N1CCN(Cc2ccccc2)CC1 returned GAA850 FXN act inactive, Fh CTSL1 inh inactive, SENP1 inh inactive, HDAC3 inh inactive, M18AAP inhibitor inactive and AHR act inactive.
O=C(NC(c1ccc(Cl)cc1)c1cc(Cl)c2cccnc2c1O)c1cccnc1 (centres undefined) was read as GAA850 FXN act inactive, Fh CTSL1 inh inactive, SENP1 inh 61.6, HDAC3 inh inactive, M18AAP inhibitor inactive and AHR act inactive.
For O=C(/C=C/c1cccc([N+](=O)[O-])c1)NCc1cccnc1 the results were GAA850 FXN act inactive, Fh CTSL1 inh inactive, SENP1 inh inactive, HDAC3 inh inactive, M18AAP inhibitor inactive and AHR act 63.
